The list is not random: actives were taken first. Their share in the collection is about 2.5%.
GSTO1 counter – inhibitors of recombinant GSTO1, primary screen, counter-screen for RBBP9 inhibitor project, biochemical, fluorescence polarization; Glutathione S-transferase omega-1 (Homo sapiens), P78417; activity-based probe fluorescence polarization; inhibition, % at 5.96 µM; 300,000 compounds, 1.1% hits; AID 1974, 2009;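 active = inhibition above the campaign mean inhibition plus 3 SD, cut at about 35% in these data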
Fh CTSL1 inh – Fasciola hepatica cathepsin L1 inhibitors, primary screen, counter-screen for PFM18AAP inhibitor project, biochemical, QFRET, fluorogenic peptide substrate. 300,000 compounds, 0.49% hits. recombinant F. hepatica cathepsin L1, Z-Leu-Arg-MCA fluorescence. inhibition, % at 5.96 µM;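 active = inhibition above the mean of all tested compounds plus 3 SD, set per screening campaign, cut at about 17% in these data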
TDP2 inh – human TDP2 enzyme inhibitors, primary screen, biochemical, epi absorbance, recombinant enzyme; T5PNP hydrolysis, p-nitrophenol absorbance 415 nm; inhibition, % at 12.8 µM; 370,000 compounds, 0.34% hits; Tyrosyl-DNA phosphodiesterase 2 (Homo sapiens), O95551;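 active = inhibition above the mean of all tested compounds plus 3 SD, set per campaign, cut at about 25% in these data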
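Assay system: Recombinant human TDP2 | Quantity: 120 nM TDP2 per well | Incubation: 2 h at 37 °C | Signal: Epi absorbance | Evaluation: Percent inhibition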
PRMT1 FP inh – PRMT1 methyltransferase inhibitors, primary screen, biochemical, fluorescence polarization. Protein arginine N-methyltransferase 1 (Homo sapiens), Q99873. recombinant PRMT1, activity-based probe fluorescence polarization. inhibition, % at 2.79 µM. 370,000 compounds, 1.3% hits;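 active = inhibition above about 21% made by adding two undisclosed values, limit read from the data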
Target sequence (Q99873 whole entry, looked up): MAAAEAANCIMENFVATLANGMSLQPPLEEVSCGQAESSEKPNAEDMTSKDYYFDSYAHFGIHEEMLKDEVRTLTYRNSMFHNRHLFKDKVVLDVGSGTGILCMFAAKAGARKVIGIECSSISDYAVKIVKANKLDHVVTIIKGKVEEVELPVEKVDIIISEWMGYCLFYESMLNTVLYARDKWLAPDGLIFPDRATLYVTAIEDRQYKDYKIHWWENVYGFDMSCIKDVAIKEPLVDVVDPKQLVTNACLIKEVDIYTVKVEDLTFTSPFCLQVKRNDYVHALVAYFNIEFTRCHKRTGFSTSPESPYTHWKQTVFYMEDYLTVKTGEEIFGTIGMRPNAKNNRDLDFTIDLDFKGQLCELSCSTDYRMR
PAD4 FP inh – human PAD4 inhibitors, primary screen, biochemical, fluorescence polarization, 1536-well format; Protein-arginine deiminase type-4 (Homo sapiens), Q9UM07; recombinant PAD4, RCA probe fluorescence polarization; inhibition, % at 6.36 µM; 330,000 compounds, 0.41% hits; AID 485272, 2010;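 active = percent inhibition above a cutoff equal to the mean of all tested compounds plus 3 SD, cut at about 15% in these data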
PRMT1 confirm – PRMT1 methyltransferase inhibitors, confirmation, biochemical, fluorescence polarization, triplicate. shares compounds with PRMT1 FP inh. recombinant His-PRMT1, activity-based probe fluorescence polarization. inhibition, % at 2.79 µM. 3,300 compounds, 42% hits;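 active = mean inhibition across replicates above the hit cutoff derived for the earlier primary screen, cut at about 22% in these data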
Of the large screens only hits and unclear results are named; the others gave an inactive call (follow-up assays come after a bar, where shown).

Cc1ccc(C)c(NC(=S)c2nc3ccccc3s2)c1	PRMT1 FP inh 29 | PRMT1 confirm inactive
COc1cc(/C=C/C=C2/CC/C(=C/C=C/c3ccc(O)c(OC)c3)C2=O)ccc1O	PRMT1 FP inh 54 (no result: GSTO1 counter, Fh CTSL1 inh, PAD4 FP inh) | PRMT1 confirm inactive
Cc1ccc(-c2cc(C(=O)O)c3cc(Br)ccc3n2)o1	PRMT1 FP inh 76.8 | PRMT1 confirm 81.5
Cn1c(N)c(C(=O)NCc2ccccc2)sc1=S	PRMT1 FP inh 26 | PRMT1 confirm inactive
CC(=O)N(C)/C=C1\Sc2ccccc2C1=O	PRMT1 FP inh 78 | PRMT1 confirm inactive
CCOC(=O)C1=C(CSc2nc3c(cc2C#N)CN(C)CC3)OC(N)=C(C#N)C1c1ccncc1 (centres undefined)	PRMT1 FP inh 25 | PRMT1 confirm inactive
Oc1cc2ccccc2cc1-c1n[nH]c(=S)o1	PRMT1 FP inh 26 | PRMT1 confirm 36
CC1(C)CC(=O)C2=C(C1)OC(N)=C(C#N)C2c1cc2c(cc1[N+](=O)[O-])OCO2 (centres undefined)	PRMT1 FP inh 58 | PRMT1 confirm 31
CC[n+]1c(/C=C(\C)SC)sc2ccccc21	PRMT1 FP inh 34 | PRMT1 confirm inactive
Cc1ccc(CNC(=O)c2coc(=O)c3ccccc23)o1	PRMT1 FP inh 32.2 | PRMT1 confirm inactive
CC/C(=C/c1sc2ccccc2[n+]1CC)SC	PRMT1 FP inh 66 | PRMT1 confirm inactive
O=C(O)c1cccc2c1C(=O)c1ccccc1C2=O	none
CCOC(=O)C1=C(CSc2nc(CC)c(C)cc2C#N)OC(N)=C(C#N)C1c1ccccc1 (centres undefined)	PRMT1 FP inh 28 | PRMT1 confirm inactive
O=C(c1cc(O)c(O)c([N+](=O)[O-])c1)c1ccccc1F	PRMT1 FP inh 35 | PRMT1 confirm inactive
O=C(Cc1cc(=O)[nH][nH]1)N/N=C/c1ccccc1Cl	none
O=S1(=O)CC(N2CCCC2)CN1 (centres undefined)	none (no result: GSTO1 counter, Fh CTSL1 inh, PAD4 FP inh)
COc1cccc(/C=N/NC(=O)C(=O)N/N=C/c2cccc(OC)c2O)c1O	none (no result: GSTO1 counter, Fh CTSL1 inh, PAD4 FP inh)
O=C(CCc1ccccc1)N[C@H]1[C@@H](OC(=O)c2cnccn2)CCC[C@]12C(=O)N(Cc1ccccc1)c1ccccc12	none (no result: GSTO1 counter, Fh CTSL1 inh, PAD4 FP inh)
Cc1ccc(C)c(NC(=S)/C(=C(\[O-])c2ccc(Cl)s2)[n+]2ccccc2)c1	none
Cc1ccc(S(=O)(=O)NCC23C=CC(O2)C2C(=O)N(c4ccccc4)C(=O)C23)cc1 (centres undefined)	PRMT1 FP inh 81 | PRMT1 confirm inactive
O=CN(/C=C1\Sc2ccccc2C1=O)Cc1ccccc1	PRMT1 FP inh 56 | PRMT1 confirm inactive
O=S(=O)(Nc1ccc(Cl)cn1)c1ccc(Cl)cc1	none
COc1ccc(C2CC(=O)Oc3cc(OC)ccc32)cc1 (centres undefined)	none (no result: GSTO1 counter, Fh CTSL1 inh)
Cc1sc(C(C2C(=O)CC(C)(C)CC2=O)C2C(=O)CC(C)(C)CC2=O)cc1[N+](=O)[O-]	PRMT1 FP inh 26 | PRMT1 confirm 45
CCOC(=O)c1n[nH]n(-c2cc(Cl)cc(Cl)c2)c1=O	none
O=C(COC(=O)c1c2c(nc3ccccc13)/C(=C/c1ccco1)CC2)NC1CCCC1	PRMT1 FP inh 35 (no result: GSTO1 counter, Fh CTSL1 inh, PAD4 FP inh) | PRMT1 confirm 28
O=C(COc1ccc(Br)cc1)N1CCN(S(=O)(=O)/C=C/c2ccccc2)CC1	none
O=C(OC12CCCN(C1)/C(=C/c1cccc(Cl)c1)C2)c1ccccc1 (centres undefined)	none (no result: GSTO1 counter, Fh CTSL1 inh, PAD4 FP inh)
Cc1ccc(-c2nc(C(=O)NCCCN3CCOCC3)cc3c2[nH]c2ccccc23)cc1	none
CSc1nc(N(CCO)CCO)c2sc3nc(-c4ccco4)c4c(c3c2n1)CCC4	PRMT1 FP inh 37 (no result: GSTO1 counter, Fh CTSL1 inh, PAD4 FP inh) | PRMT1 confirm 39
CC(C)c1ccc(NC(=O)C2C3C=CC4(O3)C2C(=O)N(CCN2CCOCC2)C4C(=O)NC2CCCCC2)cc1 (centres undefined)	none
